Starred links: 1 amine or outer side, 2 acyl side, 3 side chain; linkers in the order of their positions; H or OH if unused. Non-standard residues stand in square brackets, D forms with d. Residues, ends and D or L forms follow the SMILES beside them. X4 = O=C([C@H](Cc1cc[nH]n1)N[*:1])[*:2]; 2Thi = N[C@@H](Cc1cccs1)C(=O)O; Orn = NCCC[C@H](N)C(=O)O
Species: Rattus norvegicus
Test: Pressor activity in rat relative to angiotensin-2
Assay type: functional
Outline: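 Male rats, anesthetized with pentobarbital, nephrectomized and treated with pentolinium; blood pressure rise recorded after dosing. Peptides dissolved in normal saline with 0.1% polyvinylpyrrolidone, held in siliconized glass containers. Activity expressed relative to [Asn1,Val5]angiotensin II set at 100.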

Question: For `CC[C@H](C)[C@H](NC(=O)[C@H](Cc1ccc(O)cc1)NC(=O)[C@@H](NC(=O)[C@H](CCCN=C(N)N)NC(=O)[C@@H](N)CC(=O)O)C(C)C)C(=O)N[C@@H](Cc1c[nH]cn1)C(=O)N1CCC[C@H]1C(=O)N[C@@H](Cc1ccccc1)C(=O)O`, which Activity is on record?
Answer: 4%

Question: With `CC[C@H](C)[C@H](NC(=O)[C@H](Cc1ccc(O)cc1)NC(=O)[C@@H](NC(=O)[C@H](CCCN=C(N)N)NC(=O)[C@@H](N)CC(=O)O)C(C)C)C(=O)N[C@@H](Cc1cncn1C)C(=O)N1CCC[C@H]1C(=O)N[C@@H](Cc1ccccc1)C(=O)O` as the compound, how does the Activity read?
Answer: 0.05%

Question: Which Activity does the source give for `CC[C@H](C)[C@H](NC(=O)[C@H](Cc1ccc(O)cc1)NC(=O)[C@@H](NC(=O)[C@H](CCCN=C(N)N)NC(=O)[C@@H](N)CC(=O)O)C(C)C)C(=O)N[C@@H](Cc1cn(C)cn1)C(=O)N1CCC[C@H]1C(=O)N[C@@H](Cc1ccccc1)C(=O)O` here?
Answer: 5%

Question: With `CC[C@H](C)[C@H](NC(=O)[C@H](Cc1ccc(O)cc1)NC(=O)[C@@H](NC(=O)[C@H](CCCNC(=N)N)NC(=O)[C@@H](N)CC(=O)O)C(C)C)C(=O)N[C@@H](Cc1cccs1)C(=O)N1CCC[C@H]1C(=O)N[C@@H](Cc1ccccc1)C(=O)O` (H-DRVYI[2Thi]PF-OH) as the compound, how does the Activity read?
Answer: 10%

Question: With `CC[C@H](C)[C@H](NC(=O)[C@H](Cc1ccc(O)cc1)NC(=O)[C@@H](NC(=O)[C@H](CCCNC(=N)N)NC(=O)[C@@H](N)CC(=O)O)C(C)C)C(=O)N[C@@H](CCCN)C(=O)N1CCC[C@H]1C(=O)N[C@@H](Cc1ccccc1)C(=O)O` (H-DRVYI[Orn]PF-OH) as the compound, how does the Activity read?
Answer: 0.03%

Question: `CC[C@H](C)[C@H](NC(=O)[C@H](Cc1ccc(O)cc1)NC(=O)[C@@H](NC(=O)[C@H](CCCNC(=N)N)NC(=O)[C@@H](N)CC(=O)O)C(C)C)C(=O)N[C@@H](Cc1cc[nH]n1)C(=O)N1CCC[C@H]1C(=O)N[C@@H](Cc1ccccc1)C(=O)O` (H-DRVYI[X4]PF-OH) was tested. Which Activity did it give?
Answer: 57%

Question: How did the Activity turn out when H-DRVYIAPF-OH was run?
Answer: 0.8%

Question: With H-DRVYIEPF-OH as the compound, how does the Activity read?
Answer: 0%

Question: How did the Activity turn out when H-DRVYIFPF-OH was run?
Answer: 3%

Question: For H-DRVYIKPF-OH, which Activity is on record?
Answer: 0.1%

Question: How did the Activity turn out when H-DRVYILPF-OH was run?
Answer: 0.02%

Question: Which Activity does the source give for H-DRVYIMPF-OH here?
Answer: 0.2%

Question: For H-DRVYIRPF-OH, which Activity is on record?
Answer: 0.01%
